Activity calls are given as the source filed them. No cut-off for these calls is given here.
How the values were obtained:
HeLa [1] = experiment: Cytotoxicity against human HeLa cells assessed as reduction in cell viability measured after 48 hrs by sulforhodamine B assay; assay type: functional; details: read-out: LC50 (the source's name)
Outline: (§1)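 HeLa cells exposed to compound for 48 h, then growth measured by sulforhodamine B (SRB) staining. GI50 (50% growth inhibition), TGI (total growth inhibition) and LC50 (50% cytotoxicity) were read from concentration–response data. Values are average ± SEM, n = 3–5.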

HeLa [2] = experiment: Antiproliferative activity against human HeLa cells assessed as growth inhibition measured after 48 hrs by sulforhodamine B assay; assay type: functional; outline: as §1
BT-549 = experiment: Cytotoxicity against human BT-549 cells assessed as reduction in cell viability measured after 48 hrs by sulforhodamine B assay; assay type: functional; details: read-out: LC50 (the source's name)
Outline: (§2)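 Breast lines were tested in a 48 h SRB assay: four molecularly diverse triple-negative lines plus nontumorigenic MCF 10A, with MCF 10A tested up to 50 μM. LC50 values came from concentration–response curves. Complete cytotoxicity was taken as the concentration giving full cell kill after 48 h incubation.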

Sus scrofa = organism: Sus scrofa; experiment: Inhibition of porcine brain tubulin polymerization assessed as reduction in rate and extent of tubulin polymerization at 20 uM by turbidimetric assay
Outline: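 Purified porcine brain tubulin (20 μM) was incubated with 20 μM compound or DMSO vehicle. Polymerization was monitored turbidimetrically after shift to 37 °C.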

MDA-MB-231 = experiment: Cytotoxicity against human MDA-MB-231 cells assessed as reduction in cell viability measured after 48 hrs by sulforhodamine B assay; assay type: functional; outline: as §2
MDA-MB-453 = experiment: Cytotoxicity against human MDA-MB-453 cells assessed as reduction in cell viability measured after 48 hrs by sulforhodamine B assay; assay type: functional; outline: as §2
HCC1937 = experiment: Cytotoxicity against human HCC1937 cells assessed as reduction in cell viability measured after 48 hrs by sulforhodamine B assay; assay type: functional; details: read-out: LC50 (the source's name); outline: as §2
[3] = Selectivity index, ratio of LC50 for human HeLa cells to LC50 for human HCC1937 cells measured after 48 hrs by sulforhodamine B assay; assay type: functional
SK-OV-3 [4] = experiment: Antiproliferative activity against human SKOV3-M6/6 cells assessed as reduction in cell growth at 0.01 to 10 uM incubated for 48 hrs by SRB assay; assay type: functional, cell-based; details: dose microM 0.01-10, time 48.0 hrs
OVCAR-5 = experiment: Antiproliferative activity against human OVCAR-5 cells assessed as reduction in cell growth at 0.01 to 10 uM incubated for 48 hrs by SRB assay; assay type: functional, cell-based; details: dose microM 0.01-10, time 48.0 hrs
SK-OV-3 [5] = experiment: Antiproliferative activity against human SKOV3 cells assessed as reduction in cell growth at 0.01 to 10 uM incubated for 48 hrs by SRB assay; assay type: functional, cell-based; details: dose microM 0.01-10, time 48.0 hrs
ES2 = experiment: Antiproliferative activity against human ES-2 cells assessed as reduction in cell growth at 0.01 to 10 uM incubated for 48 hrs by SRB assay; assay type: functional, cell-based; details: dose microM 0.01-10, time 48.0 hrs
[6] = Selectivity ratio of antiproliferative activity against human SKOV3-M6/6 cells transfected with MDR1 to antiproliferative activity against human SKOV3 cells measured after 48 hrs by sulforhodamine B assay; assay type: functional
Tubulin (Homo sapiens) = Tubulin (Homo sapiens) (UniProt P68371+Q9H4B7+P0DPH7+P68366+Q13509+Q71U36+P04350+Q3ZCM7+P07437+P68363+Q9BQE3+Q6PEY2+Q13885+Q9BVA1+Q9BUF5); experiment: Induction of microtubule stabilization in human BT-549 cells assessed as bundling of microtubule network at 1 microM incubated for 6 hrs by indirect immunofluorescence assay; assay type: cell-based
Outline: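 BT-549 cells were treated for 6 h with compound or DMSO vehicle. Microtubules were then visualised by immunofluorescence with a β-tubulin antibody, scoring microtubule loss or bundling.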

| Structure (SMILES) | CC50 (HeLa [1]) [nM] | GI50 (HeLa [2]) [nM] | TGI (HeLa [2]) [nM] | other results |
| --- | --- | --- | --- | --- |
| C[C@]12C[C@H]3O[C@H]3C[C@@H]1CC[C@@H]1[C@@H]2CC[C@]2(C)C=CC(=O)[C@@H]12 | 18200 | 9200 | 12800 |  |
| CC(C)(C)OC(=O)N1[C@@H]2C[C@@]3(C)[C@@H](CC[C@H]4[C@@H]5[C@@H]6O[C@@H]6C(=O)[C@@]5(C)CC[C@@H]43)C[C@@H]21 | 730 | 640 | 680 |  |
| C[C@]12CCC(=O)C[C@@H]1CC[C@@H]1[C@@H]2CC[C@]2(C)C(=O)C=C[C@@H]12 | 1270 | 380 | 750 |  |
| C[C@]12CC[C@H](O)C[C@@H]1CC[C@@H]1[C@@H]2CC[C@]2(C)C(=O)C=C[C@@H]12 | 1180 | 420 | 770 |  |
| Cc1ccc(S(=O)(=O)N2[C@@H]3C[C@@]4(C)[C@@H](CC[C@H]5[C@@H]6[C@@H]7O[C@@H]7C(=O)[C@@]6(C)CC[C@@H]54)C[C@@H]32)cc1 (some centres not stated) | 660 | 450 | 540 | CC50 (BT-549): 260 nM; inhibition (Sus scrofa): inactive; LC50 (concentration killing 50% of cells) (MDA-MB-231): 470 nM; LC50 (concentration killing 50% of cells) (MDA-MB-453): 350 nM; CC50 (HCC1937): 760 nM |
| C[C@]12C[C@H]3O[C@H]3C[C@@H]1CC[C@@H]1[C@@H]2CC[C@]2(C)[C@@H]3O[C@@H]3C(=O)[C@@H]12 | > 50000 | 34700 | > 50000 |  |
| C[C@]12CC=CC[C@@H]1CC[C@H]1[C@@H]3[C@@H]4O[C@@H]4C(=O)[C@@]3(C)CC[C@@H]12 | 1480 | 700 | 1000 |  |
| C[C@]12CCC(=O)C[C@@H]1CC[C@H]1[C@@H]3[C@@H]4O[C@@H]4C(=O)[C@@]3(C)CC[C@@H]12 | 1900 | 1000 | 1400 | CC50 (BT-549): 1340 nM; LC50 (concentration killing 50% of cells) (MDA-MB-231): 1230 nM; LC50 (concentration killing 50% of cells) (MDA-MB-453): 1010 nM; RatioLC50 [3]: 2; CC50 (HCC1937): 700 nM |
| C[C@]12CC=CC[C@@H]1[C@@H](O)C[C@H]1[C@@H]3[C@@H]4O[C@@H]4C(=O)[C@@]3(C)CC[C@@H]12 | 1320 | 710 | 930 |  |
| C[C@]12C[C@H]3O[C@H]3C[C@@H]1C(=O)C[C@@H]1[C@@H]2CC[C@]2(C)C(=O)C=C[C@@H]12 | 2040 | 760 | 1280 | inhibition (Sus scrofa): Active |
| C[C@]12CC[C@H](O)C[C@@H]1CC[C@H]1[C@@H]3[C@@H]4O[C@@H]4C(=O)[C@@]3(C)CC[C@@H]12 | 2200 | 1300 | 1800 | CC50 (BT-549): 1430 nM; LC50 (concentration killing 50% of cells) (MDA-MB-231): 1400 nM; LC50 (concentration killing 50% of cells) (MDA-MB-453): 1080 nM; RatioLC50 [3]: 2; CC50 (HCC1937): 820 nM |
| CO[C@@H]1CC(=O)[C@@]2(C)CC[C@H]3[C@@H](C[C@H](O)[C@H]4C[C@@H]5O[C@@H]5C[C@@]43C)[C@H]12 | > 50000 | > 50000 | > 50000 |  |
| C[C@]12C[C@H]3O[C@H]3C[C@@H]1CC[C@@H]1[C@@H]2CC[C@]2(C)C(=O)C=C[C@@H]12 | 860 | 310 | 510 | CC50 (BT-549): 450 nM; inhibition (Sus scrofa): Active; CC50 (MDA-MB-231; read-out: LC50 (the source's name)): 1580 nM; CC50 (HCC1937): 1780 nM |
| CO[C@@H]1CC(=O)[C@@]2(C)CC[C@H]3[C@@H](C[C@H](O)[C@H]4CC=CC[C@@]43C)[C@H]12 | 48100 | 17500 | 30100 |  |
| CC(=O)O[C@H]1[C@H]2[C@H]([C@@H]3[C@@H](O)[C@@H]4[C@H]([C@H](C)[C@H]5O[C@]56OC(=O)[C@@](C)(O)[C@]46C)[C@@]3(C)[C@H]1OC(C)=O)[C@@H](O)C(=O)[C@H]1C[C@@H]3O[C@@H]3[C@H](OC(C)=O)[C@]21C |  |  |  | Activity (SK-OV-3 [4]): Active; Activity (OVCAR-5): Active; Activity (SK-OV-3 [5]): Active; Activity (ES2): Active |
| C[C@]12C[C@H]3O[C@H]3C[C@@H]1CC[C@@H]1[C@@H]2CC[C@]2(C)C(=O)CC[C@@H]12 | 43400 | 19200 | 29800 |  |
| C[C@]12C[C@H]3O[C@H]3C[C@@H]1CC[C@H]1[C@@H]3[C@@H]4O[C@@H]4C(=O)O[C@@]3(C)CC[C@@H]12 | > 50000 | 28200 | > 50000 |  |
| C[C@]12C[C@H]3O[C@H]3C[C@@H]1C(=O)C[C@H]1[C@@H]3[C@@H]4O[C@@H]4C(=O)[C@@]3(C)CC[C@@H]12 | 3700 | 2060 | 2660 |  |
| C[C@]12CC=CC[C@@H]1C(=O)C[C@@H]1[C@@H]2CC[C@]2(C)C(=O)C=C[C@@H]12 | 1290 | 760 | 980 |  |
| C[C@]12CC=CC[C@@H]1C(=O)C[C@H]1[C@@H]3[C@@H]4O[C@@H]4C(=O)[C@@]3(C)CC[C@@H]12 | 1570 | 820 | 1090 |  |
| C[C@]12C[C@H]3O[C@H]3C[C@@H]1CC[C@@H]1[C@@H]2CC[C@]2(C)[C@@H]3O[C@@H]3C[C@@H]12 | > 50000 | > 50000 | > 50000 |  |
| C[C@]12CC=CC[C@@H]1[C@@H](O)C[C@@H]1[C@@H]2CC[C@]2(C)C(=O)C=C[C@@H]12 | 700 | 277 | 410 |  |
| C[C@]12C[C@H]3O[C@H]3C[C@@H]1[C@@H](O)C[C@H]1[C@@H]3[C@@H]4O[C@@H]4C(=O)[C@@]3(C)CC[C@@H]12 | 3290 | 2010 | 2500 |  |
| CO[C@@H]1CC(=O)[C@@]2(C)CC[C@H]3[C@@H](CC(=O)[C@H]4C[C@@H]5O[C@@H]5C[C@@]43C)[C@H]12 | > 50000 | > 50000 | > 50000 |  |
| C[C@]12C[C@@H]3N[C@@H]3C[C@@H]1CC[C@H]1[C@@H]3[C@@H]4O[C@@H]4C(=O)[C@@]3(C)CC[C@@H]12 | 1420 | 470 | 750 |  |
| C[C@]12CC[C@H]3[C@@H](CC[C@H]4C[C@@H]5O[C@@H]5C[C@@]43C)[C@@H]1[C@H](O)[C@H]1O[C@H]12 | > 50000 | > 50000 | > 50000 |  |
| C[C@]12C[C@H]3O[C@H]3C[C@@H]1[C@@H](O)C[C@@H]1[C@@H]2CC[C@]2(C)C(=O)C=C[C@@H]12 | 2370 | 1180 | 1620 | inhibition (Sus scrofa): Active |
| CC(=O)O[C@H]1C(=O)[C@@]2(C)[C@H]([C@H](OC(=O)c3ccccc3)[C@]3(O)C[C@H](OC(=O)[C@H](O)[C@@H](NC(=O)c4ccccc4)c4ccccc4)C(C)=C1C3(C)C)[C@]1(OC(C)=O)CO[C@@H]1C[C@@H]2O [PACLITAXEL] |  |  |  | Activity (SK-OV-3 [4]): Active; Activity (OVCAR-5): Active; Activity (SK-OV-3 [5]): Active; Ratio [6]: 25; Activity (ES2): Active; Activity (Tubulin (Homo sapiens)): Active |
| CO[C@@H]1CC(=O)[C@@]2(C)CC[C@H]3[C@@H](CC(=O)[C@H]4CC=CC[C@@]43C)[C@H]12 | > 50000 | 19400 | 35500 |  |

From ChEMBL document CHEMBL4725498, “Synthesis and Biological Evaluations of Electrophilic Steroids Inspired by the Taccalonolides” (ACS Med Chem Lett, 2020)
